Myeloid diff 2 = compounds promoting myeloid differentiation. hit rate 1% among 360,000. calls only at 10 µM. ER-HoxA9 myeloid progenitors, lysozyme-GFP differentiation, flow cytometry;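 active = normalized GFP-positive differentiation at or above the plate's own cutoff, the solvent-only control mean plus 3 SD; inconclusive = no clear call, values can overlap the other calls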;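 note: cells exposed to compound for four days before flow analysis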
Exocytosis inh = lytic granule exocytosis inhibition; inhibition, % at 10 µM; TALL-104 LAMP-1 surface exposure, flow cytometry; cells stimulated with thapsigargin and PMA; AID 651702; hit rate 0.66% among 360,000;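 active = inhibition above about 55%, limit read from the data; inconclusive = no clear call, values can overlap the other calls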
HNF4A DNA FP = change in binding of human HNF4 alpha to DNA. HNF4a-FITC DNA binding, fluorescence polarization, 1 h. activity change, % at 10 µM. hit rate 0.3% among 360,000. AID 1224865; in the data active = activity change above about 30%, passing the limit was not always enough
Target sequence (P41235 whole entry, looked up): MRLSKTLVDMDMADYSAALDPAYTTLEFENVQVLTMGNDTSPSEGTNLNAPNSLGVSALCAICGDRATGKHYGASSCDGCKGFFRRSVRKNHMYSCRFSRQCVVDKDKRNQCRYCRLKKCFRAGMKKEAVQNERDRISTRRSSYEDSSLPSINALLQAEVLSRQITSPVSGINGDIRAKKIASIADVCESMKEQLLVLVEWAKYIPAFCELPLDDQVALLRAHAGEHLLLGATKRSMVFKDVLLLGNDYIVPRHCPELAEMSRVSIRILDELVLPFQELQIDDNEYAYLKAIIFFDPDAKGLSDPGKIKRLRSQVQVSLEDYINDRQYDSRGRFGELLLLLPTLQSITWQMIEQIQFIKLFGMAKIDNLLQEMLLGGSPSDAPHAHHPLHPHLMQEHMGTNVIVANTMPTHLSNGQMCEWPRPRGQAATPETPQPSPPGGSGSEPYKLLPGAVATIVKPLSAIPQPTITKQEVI
CSN deneddyl inh = CSN deneddylation inhibition; Purified CSN, SCF-Nedd8-OG deneddylation, fluorescence polarization; AID 651999; Q92905; hit rate 0.38% among 360,000; inhibition, % at 12.5 µM;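 active = pattern-corrected inhibition above about 35%, with an unprinted fluorescence ratio check between 0.5 and 1.5, limit read from the data, passing the limit was not always enough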;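 note: 0% = enzyme with substrate and 100% = substrate without enzyme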
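Detection – fluorescence polarization · System – HEK293T-derived human Csn5 enzyme · Controls – substrate-only high control, full reaction low control · Timing – 90 min, room temperature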
Starred values were filed as active, the others as inactive; i = inactive; ? = inconclusive; . = no result given; + = active, no number. Only some compounds are listed: those with a hit (about 2.2% of all), similar ones and a draw of the others.

SMILES	Myeloid diff 2	Exocytosis inh	HNF4A DNA FP	CSN deneddyl inh
COC(=O)C1=C(c2ccc(C(C)=O)cc2)C[C@@H]2CC[C@H]1N2C(=O)NCc1ccc2c(c1)OCO2	i	2.2	1.3	-0.8
COc1cc(/C=C/C(=O)c2c(O)n(CCc3ccccc3)c(=O)[nH]c2=O)ccc1O	+	3.2	3.2	12.8
Cc1ccc(S(=O)(=O)N2Cc3cc(-c4ccccc4)ccc3-n3nncc3C2)cc1	i	-3.3	47.9*	2.0
CC(C)[C@H]1C(=O)N2CCC[C@H]2[C@]2(O)O[C@](NC(=O)[C@@H]3C=C4c5cccc6[nH]cc(c56)C[C@H]4N(C)C3)(C(C)C)C(=O)N12	+	0.3	-39.7	-31.1
C[n+]1ccc(-c2ccccc2)c2ccccc21	+	3.4	3.6	0.0
CCOc1ccc(-c2cc(C)[n+](CCO)c(-c3ccc(OCC)cc3)c2)cc1	i	1.1	-1.3	1.3
Oc1ccccc1-[n+]1c(-c2ccccc2)cc(-c2ccccc2)c(O)c1-c1ccccc1	i	74.4*	1.6	5.3
O=C1NC(=S)N(c2ccc(Br)cc2)C(=O)/C1=C/N1CCN(C(=O)c2ccco2)CC1	i	-1.2	49.2*	57.4*
Cc1ccnc(NC(=O)CCCc2ccc(N(CCCl)CCCl)cc2)n1	?	6.9	8.7	83.8*
Cc1ccc(N2C(=O)/C(=C/c3ccc(CN(CCC#N)S(C)(=O)=O)o3)C(=O)NC2=S)cc1	i	3.8	-7.3	47.5*
CS(=O)(=O)c1ccc(C2=C(CNC(=O)c3cccs3)[C@H]3CC[C@@H](C2)N3CCOc2ccccc2)cc1	i	1.5	-3.5	0.4
C[CH2][Hg][S]c1ccccc1C(=O)O	+	69.3*	3.9	-3.2
C[C@]12CCC(=O)C=C1C=CC1C2CC[C@@]2(C)C1CC[C@@H]2O (stereo partly drawn)	i	2.4	-1.1	1.1
CCCCn1c(O)c(C(C)=NCc2cc(OC)cc(OC)c2)c(=O)[nH]c1=O	+	-0.9	9.5	0.2
COC(=O)C1=C(c2cccc(OCc3ccccc3)c2)C[C@@H]2CC[C@H]1N2C(=O)NCc1ccc(N(C)C)cc1	+	12.4	4.0	1.5
C#C[C@]1(O)[C@H](O)CC2C3CC[C@H]4C[C@@H](O)CC[C@]4(C)C3CC[C@@]21C (stereo partly drawn)	+	-0.8	23.5	-3.0
CCOc1ccc(-c2cc(C)[n+](CCc3ccc(OC)c(OC)c3)c(-c3ccc(OCC)cc3)c2)cc1	i	57.0*	2.3	-2.6
CCOC(=O)c1ccc2[nH]c(-c3ccc(S(=O)(=O)F)cc3)cc(=O)c2c1	+	6.8	-1.6	1.2
COC(=O)C1=C(c2ccc(Cl)c(C(F)(F)F)c2)C[C@@H]2CC[C@H]1N2C(=O)NCc1ccc2c(c1)OCO2	i	76.1*	-2.0	3.4
Cc1ccc(N2C(=O)/C(=C/N3CCN(C(=O)c4ccco4)CC3)C(=O)NC2=S)cc1C	.	2.2	2.4	15.0
COc1ccc(C(=O)N/N=C/C23CC[C@@H](O)CC2(O)CC[C@@H]2[C@@H]3CCC3(C)C(C4=CC(=O)OC4)CCC23O)cc1 (stereo partly drawn)	+	6.1	3.5	1.4
CCOC(=O)c1cccc([P+](=O)O)c1	i	3.1	6.5	-1.5
COC(=O)C1=C(c2ccc(F)cc2OCc2ccccc2)C[C@@H]2CC[C@H]1N2C(=O)NCc1ccccc1Cl	+	30.1	-3.1	0.6
COC(=O)C1=C(c2ccc(OCc3ccccc3)cc2)C[C@@H]2CC[C@H]1N2C	i	2.7	0.8	6.4
CC(C)COC(=O)c1ccccc1C(=O)OCC(C)C	i	-6.2	0.1	3.7
SMILES	Myeloid diff 2	Exocytosis inh	HNF4A DNA FP	CSN deneddyl inh
COC(=O)C1=C(c2ccc(F)cc2OCc2ccccc2)C[C@@H]2CC[C@H]1N2C(=O)NCCOc1ccccc1Cl	i	-15.2	1.5	0.0
CC(C)C[C@H]1C(=O)N2CCCC2[C@]2(O)O[C@](NC(=O)[C@@H]3C=C4c5cccc6[nH]cc(c56)CC4N(C)C3)(C(C)C)C(=O)N12 (stereo partly drawn)	i	2.0	-63.9	-37.4
CC=C(CC)C1(CC)C(=O)NC(=S)NC1=O	?	1.0	1.1	1.9
Cc1ccc(/C=C2\C(=O)NC(=S)N(c3ccc(F)cc3)C2=O)o1	i	3.7	24.8	26.4
COC(=O)C1=C(c2cccc(OCc3ccccc3)c2)C[C@@H]2CC[C@H]1N2C(=O)NCc1ccc(C(C)(C)C)cc1	i	5.0	-4.0	-3.5
O=C(/C=C/c1ccc2c(c1)OCO2)c1c(O)n(CCc2ccccc2)c(=O)[nH]c1=O	i	0.3	-0.1	11.6

From PubChem BioAssay
